Measured values from ChEMBL document CHEMBL1221309, “Synthesis of novel tetrahydroisoquinoline bronchodilators” (Bioorg Med Chem Lett, 2010).
≈ marks a conversion by molar mass, not a printed value.

Legend:
[1] = species on record: Homo sapiens; experiment: Bronchorelaxant activity in human small airways assessed as remaining contraction at 10 uM relative to LTD4; type: functional
Summary of the method: (§1)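 Isolated human small airways (inner diameter <2.0 mm) were mounted in a previously described apparatus and contracted with LTD4. The test item was added, usually at 10 μM and also at 1 μM. %RC is the contraction remaining with the test item, expressed against the maximum LTD4-evoked contraction without it.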

[2] = species on record: Homo sapiens; experiment: Bronchorelaxant activity in human small airways assessed as remaining contraction at 1 uM relative to LTD4; type: functional; summary of the method: as §1
[3] = species on record: Homo sapiens; experiment: Bronchorelaxant activity in human small airways assessed as remaining contraction; type: functional; summary of the method: as §1
[4] = Aqueous solubility of the compound; type: physicochemical
[5] = Lipophilicity log D of the compound at pH 7.4; type: physicochemical; conditions: buffer
[6] = species on record: Homo sapiens; experiment: Bronchorelaxant activity in human small airways assessed as remaining contraction at 10 uM relative to acetylcholine; type: functional
Summary of the method: (§2)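 Isolated human small airways (inner diameter <2.0 mm) were contracted with acetylcholine, with histamine, or with a cocktail of LTD4, acetylcholine and histamine. Test item at 10 μM; relaxation of each induced contraction was recorded.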

[7] = species on record: Homo sapiens; experiment: Bronchorelaxant activity in human small airways assessed as remaining contraction at 10 uM relative to histamine; type: functional; summary of the method: as §2
[8] = species on record: Homo sapiens; experiment: Bronchorelaxant activity in human small airways assessed as remaining contraction at 10 uM relative to acetylcholine and histamine combination; type: functional; summary of the method: as §2

SMILES | Activity [1] | Activity [2] | further results
O=C(/C=C/c1ccc(O)cc1)N1CCc2c(Cl)c(O)c(O)c(Cl)c2C1 | 32% |  | 
O=C(CCCc1ccc(C(F)(F)F)nc1)N1CCc2c(Cl)c(O)c(O)c(Cl)c2C1 | 26% | 93% | 
O=C(CCCc1ccc(C(F)(F)F)cn1)N1CCc2c(Cl)c(O)c(O)c(Cl)c2C1 | 19% | 72% | 
O=C(/C=C/c1ccc(C(F)(F)F)nc1)N1CCc2c(Cl)c(O)c(O)c(Cl)c2C1 | 6% | 87% | 
O=C(CCCc1ccc(F)cn1)N1CCc2c(Cl)c(O)c(O)c(Cl)c2C1 | 25% | 89% | 
COc1ccc(CCCC(=O)N2CCc3c(Cl)c(O)c(O)c(Cl)c3C2)nc1 | 31% | 96% | 
CS(=O)(=O)c1ccc(CCCC(=O)N2CCc3c(Cl)c(O)c(O)c(Cl)c3C2)nc1 | 72% | 99% | 
O=C(CCCc1ccc(Cl)cn1)N1CCc2c(Cl)c(O)c(O)c(Cl)c2C1 | 15% | 85% | 
Cc1cc(C(F)(F)F)cnc1CCCC(=O)N1CCc2c(Cl)c(O)c(O)c(Cl)c2C1 | 7% | 67% | 
O=C(/C=C/c1cccnc1)N1CCc2c(Cl)c(O)c(O)c(Cl)c2C1 | 44% | 100% | 
Cc1nc(C(F)(F)F)ccc1/C=C/C(=O)N1CCc2c(Cl)c(O)c(O)c(Cl)c2C1 | 9% | 71% | 
O=C(/C=C/c1ccc(C(F)(F)F)nc1)N1CCc2c(c3c(c4c2CCO4)OCC3)C1 | 91% |  | 
O=C(/C=C/c1ccccc1)N1CCc2c(Cl)c(O)c(O)c(Cl)c2C1 | 41% | 83% | 
Cc1nc(C(F)(F)F)ncc1/C=C/C(=O)N1CCc2c(Cl)c(O)c(O)c(Cl)c2C1 | 18% | 88% | 
Cc1c(O)c(O)c(C)c2c1CCN(C(=O)/C=C/c1ccc(C(F)(F)F)nc1)C2 | 75% |  | 
O=C(CCc1ccc(C(F)(F)F)nc1)N1CCc2c(F)c(O)c(O)c(F)c2C1 | 85% |  | 
C/C(=C\C(=O)N1CCc2c(Cl)c(O)c(O)c(Cl)c2C1)c1ccc(C(F)(F)F)nc1 | 7% | 74% | ED50 [3]: 2270 nM; solubility [4]: 18 µM (≈ 8.05 µg/mL); logD [5]: 3.5; Activity [6]: 93%; Activity [7]: 97%; Activity [8]: 82%
O=C(CCCc1ncc(C(F)(F)F)cc1Cl)N1CCc2c(Cl)c(O)c(O)c(Cl)c2C1 | 5% | 61% | 
O=C(CCc1ccc(C(F)(F)F)nc1)N1CCc2c(Cl)c(O)c(O)c(Cl)c2C1 | 29% |  | 
O=C(CCCc1ncc(C(F)(F)F)cc1-c1ccccc1)N1CCc2c(Cl)c(O)c(O)c(Cl)c2C1 | 38% | 90% | 
N#Cc1ccc(CCCC(=O)N2CCc3c(Cl)c(O)c(O)c(Cl)c3C2)nc1 | 34% | 86% | 
O=C(CCCc1ccc(Cl)cc1)N1CCc2c(Cl)c(O)c(O)c(Cl)c2C1 | 16% | 80% | 
O=C(CCCc1ncc(C(F)(F)F)cc1C1CCCCC1)N1CCc2c(Cl)c(O)c(O)c(Cl)c2C1 | 77% |  | 
O=C(/C=C/c1ccc(F)cn1)N1CCc2c(Cl)c(O)c(O)c(Cl)c2C1 | 24% |  | 
O=C(CCCc1ccc([N+](=O)[O-])cn1)N1CCc2c(Cl)c(O)c(O)c(Cl)c2C1 | 33% | 74% | 
